According to ChEMBL document CHEMBL4325839, “Design, synthesis and biological evaluations of quaternization harman analogues as potential antibacterial agents” (Eur J Med Chem, 2018):
Values after ≈ are worked out from the molar mass of the structure shown.

Experiments:
Format in all cases: functional
Bacillus cereus = experiment: Antibacterial activity against Bacillus cereus CGMCC 1.1846 after 12 to 14 hrs by double dilution method
Bacillus subtilis = experiment: Antibacterial activity against Bacillus subtilis 769 after 12 to 14 hrs by double dilution method
Ralstonia solanacearum = experiment: Antibacterial activity against Ralstonia solanacearum CGMCC 1.12711 measured after 12 to 14 hrs by double dilution method
Procedure, shortened: (§1)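 Broth double-dilution MIC per NCCLS. Bacteria at 1×10^6 CFU/mL in Luria-Bertani medium. Compounds dissolved in DMSO as stock, then diluted in medium to 200, 100, 50, 25, 12.5, 6.25 and 3.125 nmol/mL (DMSO <0.5%); some also tested at 256–1 µg/mL. Incubated at 37 °C for 12–14 h. MIC read as lowest concentration giving visible growth inhibition.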

Escherichia coli = experiment: Antibacterial activity against Escherichia coli CGMCC 1.1636 after 12 to 14 hrs by double dilution method
Staphylococcus aureus [1] = experiment: Antibacterial activity against methicillin-resistant Staphylococcus aureus ATCC 43300 after 12 to 14 hrs by double dilution method; procedure, shortened: as §1
Staphylococcus aureus [2] = experiment: Antibacterial activity against Staphylococcus aureus CGMCC 1.8721 after 12 to 14 hrs by double dilution method

Row | SMILES | MIC (Bacillus cereus) | MIC (Bacillus subtilis) | MIC (Ralstonia solanacearum) | MIC (Escherichia coli) | MIC (Staphylococcus aureus [1]) | MIC (Staphylococcus aureus [2])
1 | COC(=O)c1ccc(-c2c3[nH]c4ccccc4c3cc[n+]2Cc2ccc(C)cc2)cc1 | 100 µM | 50 µM | 50 µM | 200 µM | 50 µM | 50 µM
2 | COC(=O)c1ccc(-c2c3[nH]c4ccc(OC)cc4c3cc[n+]2Cc2cccc(Br)c2)cc1 | 75 µM | 25 µM | 25 µM | – | 50 µM | 50 µM
3 | COc1ccc2[nH]c3c(-c4ccc5c(c4)OCO5)[n+](Cc4ccccc4)ccc3c2c1 | 200 µM | 50 µM | 50 µM | > 200 µM | 50 µM | 100 µM
4 | c1ccc(C[n+]2ccc3c([nH]c4ccccc43)c2-c2ccccn2)cc1 | > 200 µM | > 200 µM | > 200 µM | > 200 µM | > 200 µM | > 200 µM
5 | COC(=O)c1ccc(-c2c3[nH]c4ccc(OC)cc4c3cc[n+]2Cc2ccc(C)cc2)cc1 | 50 µM | 50 µM | 50 µM | > 200 µM | 100 µM | 50 µM
6 | COC(=O)c1ccc(-c2c3[nH]c4ccc(OC)cc4c3cc[n+]2Cc2ccccc2F)cc1 | 200 µM | 100 µM | 150 µM | – | 200 µM | 200 µM
7 | COc1ccc2[nH]c3c(-c4ccccn4)[n+](Cc4ccc(C(F)(F)F)cc4)ccc3c2c1 | 200 µM | 100 µM | 100 µM | > 200 µM | 100 µM | 100 µM
8 | COC(=O)c1ccc(-c2c3[nH]c4ccc(OC)cc4c3cc[n+]2Cc2cccc(F)c2)cc1 | 200 µM | 75 µM | 150 µM | – | 200 µM | 200 µM
9 | COC(=O)c1ccc(-c2nccc3c2[nH]c2ccccc23)cc1 | > 200 µM | > 200 µM | > 200 µM | > 200 µM | > 200 µM | > 200 µM
10 | COc1ccc2[nH]c3c(-c4ccco4)[n+](Cc4ccccc4)ccc3c2c1 | 200 µM | 50 µM | 100 µM | > 200 µM | 100 µM | 100 µM
11 | COC(=O)c1ccc(-c2c3[nH]c4ccccc4c3cc[n+]2Cc2ccccc2)cc1 | 200 µM | 100 µM | 100 µM | > 200 µM | 200 µM | 100 µM
12 | COc1ccc2[nH]c3c(-c4ccc5c(c4)OCO5)nccc3c2c1 | > 200 µM | > 200 µM | > 200 µM | > 200 µM | 200 µM (≈ 63.7 µg/mL) | 200 µM (≈ 63.7 µg/mL)
13 | COc1ccc2[nH]c3c(-c4ccccn4)nccc3c2c1 | > 200 µM | > 200 µM | > 200 µM | > 200 µM | > 200 µM | > 200 µM
14 | COC(=O)c1ccc(-c2nccc3c2[nH]c2ccc(OC)cc23)cc1 | > 200 µM | > 200 µM | > 200 µM | > 200 µM | > 200 µM | > 200 µM
15 | c1ccc2c(c1)[nH]c1c(-c3ccc4c(c3)OCO4)nccc12 | > 200 µM | > 200 µM | > 200 µM | > 200 µM | > 200 µM | > 200 µM
16 | COC(=O)c1ccc(-c2c3[nH]c4ccc(OC)cc4c3cc[n+]2Cc2ccccc2)cc1 | 200 µM | 100 µM | 100 µM | > 200 µM | 200 µM | 100 µM
17 | COC(=O)c1ccc(-c2c3[nH]c4ccc(OC)cc4c3cc[n+]2Cc2ccc(Cl)cc2)cc1 | 50 µM | 50 µM | 37.5 µM | – | 100 µM | 50 µM

Row | SMILES | MIC (Bacillus cereus) | MIC (Bacillus subtilis) | MIC (Ralstonia solanacearum) | MIC (Escherichia coli) | MIC (Staphylococcus aureus [1]) | MIC (Staphylococcus aureus [2])
18 | Cc1ccc(C[n+]2ccc3c([nH]c4ccccc43)c2-c2ccccn2)cc1 | 100 µM | 100 µM | 50 µM | > 200 µM | 50 µM | 25 µM
19 | COC(=O)c1ccc(-c2c3[nH]c4ccc(OC)cc4c3cc[n+]2Cc2ccccc2Br)cc1 | 100 µM | 50 µM | 50 µM | – | 75 µM | 75 µM
20 | COc1ccc2[nH]c3c(-c4ccccn4)[n+](Cc4ccc(C)cc4)ccc3c2c1 | 200 µM | 100 µM | 100 µM | > 200 µM | 100 µM | 100 µM
21 | c1ccc(-c2nccc3c2[nH]c2ccccc23)nc1 | > 200 µM | > 200 µM | > 200 µM | > 200 µM | > 200 µM | > 200 µM
22 | C[C@@H]1O[C@@H]1P(=O)(O)O [PHOSPHOMYCIN DISODIUM] | 25 µM | 12.5 µM | 50 µM | 6.25 µM | 50 µM | 100 µM
23 | c1ccc(C[n+]2ccc3c([nH]c4ccccc43)c2-c2ccc3c(c2)OCO3)cc1 | 100 µM | 50 µM | 100 µM | > 200 µM | 100 µM | 100 µM
24 | COC(=O)c1ccc(-c2c3[nH]c4ccccc4c3cc[n+]2Cc2ccc(C(F)(F)F)cc2)cc1 | 100 µM | 50 µM | 50 µM | 200 µM | 50 µM | 50 µM
25 | FC(F)(F)c1ccc(C[n+]2ccc3c([nH]c4ccccc43)c2-c2ccccn2)cc1 | 100 µM | 50 µM | 50 µM | > 200 µM | 50 µM | 25 µM
26 | COC(=O)c1ccc(-c2c3[nH]c4ccc(OC)cc4c3cc[n+]2Cc2ccc([N+](=O)[O-])cc2)cc1 | 200 µM | 200 µM | 100 µM | – | 200 µM | 100 µM
27 | COC(=O)c1ccc(-c2c3[nH]c4ccc(OC)cc4c3cc[n+]2Cc2ccc(F)cc2)cc1 | 200 µM | 75 µM | 150 µM | – | 200 µM | 100 µM
28 | COC(=O)c1ccc(-c2c3[nH]c4ccc(OC)cc4c3cc[n+]2Cc2ccc(F)cc2F)cc1 | 200 µM | 100 µM | 100 µM | – | > 200 µM | 100 µM
29 | COc1ccc2[nH]c3c(-c4ccco4)[n+](Cc4ccc(C)cc4)ccc3c2c1 | 100 µM | 25 µM | 25 µM | 100 µM | 50 µM | 50 µM
30 | Cc1ccc(C[n+]2ccc3c([nH]c4ccccc43)c2-c2ccco2)cc1 | 100 µM | 25 µM | 25 µM | 100 µM | 50 µM | 50 µM
31 | COc1ccc2[nH]c3c(-c4ccco4)nccc3c2c1 | > 200 µM | > 200 µM | > 200 µM | > 200 µM | > 200 µM | > 200 µM
32 | Cc1ccc(C[n+]2ccc3c([nH]c4ccccc43)c2-c2ccc3c(c2)OCO3)cc1 | 100 µM | 25 µM | 50 µM | > 200 µM | 50 µM | 50 µM
33 | CO/N=C(\C(=O)N[C@@H]1C(=O)N2C(C(=O)O)=C(COC(C)=O)CS[C@H]12)c1csc(N)n1 [CEFOTAXIME SODIUM] | 25 µM | 3.12 µM | 3.12 µM | 1.56 µM | 25 µM | 1.56 µM
